38 sequences from the array DNA melting data of Ke et al. (doi:10.1101/2024.01.08.574731) can be followed below.

The nature of series [1]: melting temperature; fluorescence melt of hairpins on a sequencing array, two-state fit, raised by 9.35 °C to match UV melts. Conditions: sodium 0.088 M. The method in brief:
(§1)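 Melting temperature and folding enthalpy were derived from bootstrapped two-state fits. The fitted temperatures were raised by 9.35 °C to agree with UV melts, and four replicates were combined by inverse variance. The underlying data were Cy3 fluorescence images of library hairpins, with annealed Cy3 and quencher oligos, on a sequenced MiSeq flow cell in 50 mM Na-HEPES pH 8.0, 25 mM NaCl, taken in 2.5 °C steps up to 60 °C, normalised to pre-quench Cy3 and to control constructs.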

Series [2] is described as follows: folding enthalpy; higher = less favourable; fluorescence melt of hairpins on a sequencing array, two-state fit. Conditions: sodium 0.088 M. An outline of the steps: as §1

Consider GATCGCCCGGCGATC ((((((...)))))), for which the Tm in series [1] worked out at 68.5 °C. In addition, the folding enthalpy in series [2] is -40.9 kcal/mol.
The corresponding values for GATCGCCCTGCGATC ((((((...)))))) are 67.8 °C and -32 kcal/mol.
The corresponding values for GATCGCCGAAAGGCAATC (((.(((....))).))) are 44.8 °C and -17.1 kcal/mol.
For the sequence GATCGCCGAAAGGCCATC (((.(((....))).))), the Tm in series [1] worked out at 38.6 °C. Further, the folding enthalpy in series [2] was -14.5 kcal/mol.
The corresponding values for GATCGCCGCCGCGATC ((((((....)))))) are 66.6 °C and -36 kcal/mol.
The corresponding values for GATCGCCGTTGCGATC ((((((....)))))) are 66.2 °C and -53.2 kcal/mol.
Regarding GATCGCCTCGCGATC ((((((...)))))), the Tm in series [1] turned out to be 68.7 °C. Moreover, the folding enthalpy in series [2] is -30.2 kcal/mol.
The corresponding values for GATCGCCTGGCGATC ((((((...)))))) are 67.9 °C and -35.7 kcal/mol.
The corresponding values for GATCGCCTTTGCGATC ((((((....)))))) are 67.8 °C and -38.6 kcal/mol.
The corresponding values for GATCGCGAAAGCGAATC ((((((....))).))) are 52.5 °C and -14 kcal/mol.
As for GATCGCGAAAGCGAGATC ((((((....)))..))), the Tm in series [1] was determined as 60.6 °C. In addition, the folding enthalpy in series [2] was -13.8 kcal/mol.
The corresponding values for GATCGCGAAAGCGGCATC ((((((....)))..))) are 32.1 °C and -7.52 kcal/mol.
Take GATCGCGAAAGCGTAATC ((((((....)))..))): the Tm in series [1] amounted to 29.2 °C. In addition, the folding enthalpy in series [2] was -8.8 kcal/mol.
The corresponding values for GATCGCGAAAGCGTCATC ((((((....)))..))) are 33.8 °C and -7.57 kcal/mol.
Take GATCGCGATTGCGATC ((((((....)))))): in series [1], the Tm stood at 68.7 °C. Also, the folding enthalpy in series [2] is -34.2 kcal/mol.
With GATCGCGGAAACGCAATC (((.(((....))).))), in series [1], the Tm came to 41.3 °C. The folding enthalpy in series [2] is -22.6 kcal/mol.
Regarding GATCGCGGAAACGCGGTC ((.((((....)))).)), in series [1], the Tm was found to be 62.8 °C. Further, in series [2], the folding enthalpy was -22.8 kcal/mol.
The corresponding values for GATCGCGTGGCGATC ((((((...)))))) are 69 °C and -32.6 kcal/mol.
As for GATCGCGTGTGCGATC ((((((....)))))), the Tm in series [1] worked out at 68.5 °C. Also, in series [2], the folding enthalpy is -29.3 kcal/mol.
The corresponding values for GATCGCTAAAGCGATC ((((((....)))))) are 67.1 °C and -27.7 kcal/mol.
For GATCGCTACTGCGATC ((((((....)))))), the Tm in series [1] amounted to 68.5 °C. For the same sequence, the folding enthalpy in series [2] is -34.5 kcal/mol.
The corresponding values for GATCGCTAGAGCGATC ((((((....)))))) are 67.6 °C and -34.2 kcal/mol.
In the case of GATCGCTAGGCGATC ((((((...)))))), in series [1], the Tm was determined as 68.4 °C. Further, the folding enthalpy in series [2] is -36.8 kcal/mol.
The corresponding values for GATCGCTCAGGCGATC ((((((....)))))) are 67.9 °C and -36.1 kcal/mol.
With GATCGCTCGGGCGATC ((((((....)))))), the Tm in series [1] worked out at 69.2 °C. Besides, in series [2], the folding enthalpy is -38.6 kcal/mol.
The corresponding values for GATCGCTCGTGCGATC ((((((....)))))) are 67.2 °C and -41.6 kcal/mol.
For GATCGCTGAGGCGATC ((((((....)))))), the Tm in series [1] stood at 68.5 °C. The folding enthalpy in series [2] was -38.1 kcal/mol.
The corresponding values for GATCGCTTACGCGATC ((((((....)))))) are 68.6 °C and -31.8 kcal/mol.
The corresponding values for GATCGCTTATGCGATC ((((((....)))))) are 68.1 °C and -33.8 kcal/mol.
The corresponding values for GATCGCTTCCGCGATC ((((((....)))))) are 67.2 °C and -36 kcal/mol.
Turning to GATCGCTTGGGCGATC ((((((....)))))), the Tm in series [1] turned out to be 69.1 °C. Besides, the folding enthalpy in series [2] was -27.7 kcal/mol.
Consider GATCGGAAACGATC (((((....))))), for which, in series [1], the Tm was found to be 55.1 °C. The folding enthalpy in series [2] was -28.7 kcal/mol.
The corresponding values for GATCGGAAATCCGATC ((((((....)))))) are 54.5 °C and -44.8 kcal/mol.
The corresponding values for GATCGGAAGGCCGATC ((((((....)))))) are 53.9 °C and -35.7 kcal/mol.
The corresponding values for GATCGGAATCCCGATC ((((((....)))))) are 53.9 °C and -36.3 kcal/mol.
On to GATCGGACAGCCGATC ((((((....)))))), for which the Tm in series [1] came to 52.4 °C. In addition, the folding enthalpy in series [2] is -36.9 kcal/mol.
The corresponding values for GATCGGACCACCGATC ((((((....)))))) are 56.9 °C and -37.2 kcal/mol.
For GATCGGACCCCCGATC ((((((....)))))), in series [1], the Tm is 54.7 °C. Besides, the folding enthalpy in series [2] was -32.9 kcal/mol.
